Source: ChEMBL document CHEMBL1781942, “Microwave-assisted synthesis, crystal structure of pyrazolo[1,5-a]pyrazin-4(5H)-ones and their selective effects on lung cancer cells” (Eur J Med Chem, 2011)
Active and inactive are the calls of the source. No cut-off for these calls is given here.

Assays:
[1] = test system: A549; assay: Cell cycle arrest in human A549 cells assessed as accumulation at […] phase at 64 uM after 48 hrs by propidium iodide staining-based flow cytometry (reference value: 1.94 %); format: functional
[2] = test system: NCI-H1299; assay: Induction of apoptosis in human p53-null H1299 cells assessed as DNA fragmentation at 32 to 64 uM after 48 hrs by Hoechst 33258 staining-based fluorescence microscopy; format: functional, cell-based
Procedure, shortened: (§1)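 H322 or H1299 cells treated 48 h at 32 or 64 µM versus 0.1% DMSO. Fixed in 4% formaldehyde in PBS for 10 min, then stained with 2 µg/mL Hoechst 33258, 30 min, 37 °C, and washed with PBS. Condensed, intensely stained nuclei counted as apoptotic under fluorescence microscopy. At least 500 cells counted; triplicate.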

[3] = test system: A549; assay: Induction of necrosis in human A549 cells assessed as LDH release at 64 uM after 48 hrs; format: functional, cell-based
Procedure, shortened: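 A549 cells exposed 48 h to 64 µM or 0.1% DMSO control. Culture medium collected and lactate dehydrogenase measured with a commercial kit, absorbance at 440 nm. Mean ± SE, n = 3.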

[4] = test system: A549; assay: Growth inhibition of human A549 cells assessed as cell viability after 48 hrs by SRB assay; format: functional, cell-based
Procedure, shortened: (§2)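 A549 cells (p53 wild-type) in RPMI 1640 with 10% bovine calf serum, seeded at 6250/cm2 in 96-well plates. Exposed 48 h to 8, 16, 32 or 64 µM. SRB read-out gave survival percentage against 0.1% DMSO-treated cells. Means ± SE from three independent experiments.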

[5] = Cytotoxicity against human embryonic lung cells assessed as growth inhibition at 32 to 64 uM after 48 hrs by SRB assay; format: cell-based
Procedure, shortened: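 Human embryo lung cells grown in RPMI 1640 with 10% bovine calf serum, seeded at 6250/cm2, treated 48 h at 32 or 64 µM. Controls were 0.1% DMSO vehicle and 5-FU as positive control. Viability by SRB, relative to DMSO-treated cells. Means ± SE, three independent experiments.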

[6] = test system: NCI-H322; assay: Induction of apoptosis in human NCI-H322 cells expressing P53 mutant assessed as DNA fragmentation at 32 to 64 uM after 48 hrs by Hoechst 33258 staining-based fluorescence microscopy; format: functional, cell-based; procedure, shortened: as §1
[7] = test system: A549; assay: Induction of apoptosis in human A549 cells expressing p53 assessed as chromatin condensation at 16 to 64 uM after 48 hrs by Hoechst 33258 staining-based fluorescence microscopy; format: functional, cell-based
Procedure, shortened: (§3)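 Live A549 cells treated 48 h at 16, 32 or 64 µM, or with 0.1% DMSO. Stained in medium with 10 µg/mL Hoechst 33258 for 10 min at 37 °C, washed with PBS. Fluorescence microscopy (200×) scored intense local nuclear staining as apoptotic. At least 500 cells counted; triplicate.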

[8] = test system: NCI-H1299; assay: Induction of apoptosis in human p53-null H1299 cells assessed as chromatin condensation at 32 to 64 uM after 48 hrs by Hoechst 33258 staining-based fluorescence microscopy; format: functional, cell-based; procedure, shortened: as §1
[9] = test system: NCI-H322; assay: Induction of apoptosis in human NCI-H322 cells expressing P53 mutant assessed as chromatin condensation at 32 to 64 uM after 48 hrs by Hoechst 33258 staining-based fluorescence microscopy; format: functional, cell-based; procedure, shortened: as §1
[10] = test system: A549; assay: Induction of apoptosis in human A549 cells expressing p53 assessed as DNA fragmentation at 16 to 64 uM after 48 hrs by Hoechst 33258 staining-based fluorescence microscopy; format: functional, cell-based; procedure, shortened: as §3
[11] = test system: NCI-H1299; assay: Growth inhibition of human H1299 cells assessed as cell viability after 48 hrs by SRB assay; format: functional, cell-based
Procedure, shortened: (§4)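 H1299 (p53-null) or H322 (p53-mutant) cells in RPMI 1640 with 10% bovine calf serum, seeded at 6250/cm2. Treated 48 h at 16, 32 or 64 µM. SRB assay, survival relative to 0.1% DMSO solvent control. Means ± SE, three independent experiments.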

[12] = test system: A549; assay: Cell cycle arrest in human A549 cells assessed as accumulation at G1 phase at 64 uM after 48 hrs by propidium iodide staining-based flow cytometry relative to control; format: functional
[13] = test system: A549; assay: Cell cycle arrest in human A549 cells assessed as accumulation at S phase at 64 uM after 48 hrs by propidium iodide staining-based flow cytometry (reference value: 30.36 %); format: functional
[14] = test system: NCI-H322; assay: Growth inhibition of human NCI-H322 cells assessed as cell viability after 48 hrs by SRB assay; format: functional, cell-based; procedure, shortened: as §4
[15] = test system: A549; assay: Cell cycle arrest in human A549 cells assessed as accumulation at G2 phase at 64 uM after 48 hrs by propidium iodide staining-based flow cytometry (reference value: 11.52 %); format: functional
[16] = test system: A549; assay: Growth inhibition of human A549 cells assessed as cell viability at 8 to 64 uM after 48 hrs by SRB assay; format: functional, cell-based; procedure, shortened: as §2

| Compound | Activity [1] | Activity [2] | Activity [3] | growth inhibition (GI) [4] | Activity [5] | Activity [6] | Activity [7] | Activity [8] | Activity [9] | Activity [10] | growth inhibition (GI) [11] | Activity [12] | Activity [13] | growth inhibition (GI) [14] | Activity [15] | growth inhibition (GI) [16] |
| --- | --- | --- | --- | --- | --- | --- | --- | --- | --- | --- | --- | --- | --- | --- | --- | --- |
| O=C1c2cc(-c3ccc(Cl)cc3)nn2CCN1CCN1CCOCC1 | 1.94% | Active | inactive | Dose-dependent effect | Non-toxic | Active | inactive | Active | Active | inactive | Dose-dependent effect | 27% | 7.6% | Dose-dependent effect | 6.83% |  |
| O=C1c2cc(-c3ccccc3)nn2CCN1CCO |  |  |  |  |  |  |  |  |  |  |  |  |  |  |  | inactive |
| COc1ccc(-c2cc3n(n2)CCN(CCCO)C3=O)cc1 |  |  |  |  |  |  |  |  |  |  |  |  |  |  |  | inactive |
| O=C1c2cc(-c3ccccc3)nn2CCN1CCN1CCOCC1 |  |  |  |  |  |  |  |  |  |  |  |  |  |  |  | inactive |
| COc1ccc(-c2cc3n(n2)CCN(CCO)C3=O)cc1 |  |  |  |  |  |  |  |  |  |  |  |  |  |  |  | inactive |
| O=C1c2cc(-c3ccc(Cl)cc3)nn2CCN1CCOCCO | 1.93% | Active | inactive | Dose-dependent effect | Non-toxic | Active | inactive | Active | Active | inactive | Dose-dependent effect | 13% | 20.98% | Dose-dependent effect | 7.86% |  |
| O=C1c2cc(-c3ccc(Cl)cc3)nn2CCN1CCCO | 1.92% | Active | inactive | Dose-dependent effect | Non-toxic | Active | inactive | Active | Active | inactive | Dose-dependent effect | 32% | 3.83% | Dose-dependent effect | 5.54% |  |
| COc1ccc(-c2cc3n(n2)CCN(CCN2CCOCC2)C3=O)cc1 |  |  |  |  |  |  |  |  |  |  |  |  |  |  |  | inactive |
| O=C1c2cc(-c3ccccc3)nn2CCN1CCCO |  |  |  |  |  |  |  |  |  |  |  |  |  |  |  | inactive |
| O=C1c2cc(-c3ccc(Cl)cc3)nn2CCN1CCO | 1.95% | Active | inactive | Dose-dependent effect | Non-toxic | Active | inactive | Active | Active | inactive | Dose-dependent effect | 18% | 18.02% | Dose-dependent effect | 5.37% |  |
| COc1ccc(-c2cc3n(n2)CCN(CCOCCO)C3=O)cc1 |  |  |  |  |  |  |  |  |  |  |  |  |  |  |  | inactive |
| O=C1c2cc(-c3ccccc3)nn2CCN1CCOCCO |  |  |  |  |  |  |  |  |  |  |  |  |  |  |  | inactive |
